Assay results published in ChEMBL document CHEMBL1124798, “Design of peptidomimetic delta opioid receptor antagonists using the message-address concept” (J Med Chem, 1990).

The compounds below were run against Mu-type opioid receptor (Cavia porcellus) (UniProt P97266) (assay: Antagonist potency was determined as the ratio of [antagonist] to (IC50 ratio-1) for Opioid receptor mu 1). Details: not given.
Assay type: functional
Summary of the method: (§1)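 Ke (nM) = [antagonist]/(IC50 ratio − 1). IC50 ratio is agonist IC50 with antagonist over the control IC50 in the same preparation. Antagonist preincubated 15 min. Agonists: DADLE in mouse vas deferens (δ); morphine (μ) and ethylketazocine (κ) in guinea pig ileum. n ≥ 3.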

Mu-type opioid receptor (Cavia porcellus), sequence (P97266 whole entry): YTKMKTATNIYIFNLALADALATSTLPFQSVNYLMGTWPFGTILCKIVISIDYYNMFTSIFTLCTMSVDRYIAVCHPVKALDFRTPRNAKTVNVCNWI

| Compound | Ke [nM] |
| --- | --- |
| CN1CC[C@]23c4c5ccc(O)c4O[C@H]2c2c(c4ccccc4n2C)C[C@@]3(O)[C@H]1C5 | > 135 |
| COc1ccc2c3c1O[C@H]1c4[nH]c5ccccc5c4C[C@@]4(O)[C@@H](C2)N(CC2CC2)CC[C@]314 | > 333 |

These compounds were tested against T1, Kappa-type opioid receptor (Cavia porcellus, UniProt P41144) (assay: Binding affinity was measured by the displacement of [3H]- EK in guinea pig brain membrane of Opioid receptor kappa 1). Details: not given.
Assay type: cell membranes
Summary of the method: (§2)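 Radioligand displacement from guinea pig brain membranes, modified Werling method. μ sites: [3H]DAMGO. δ sites: [3H]DADLE with 1 μM DAMGO. κ sites: [3H]ethylketazocine with 1 μM DAMGO.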

T1 sequence (P41144 whole entry): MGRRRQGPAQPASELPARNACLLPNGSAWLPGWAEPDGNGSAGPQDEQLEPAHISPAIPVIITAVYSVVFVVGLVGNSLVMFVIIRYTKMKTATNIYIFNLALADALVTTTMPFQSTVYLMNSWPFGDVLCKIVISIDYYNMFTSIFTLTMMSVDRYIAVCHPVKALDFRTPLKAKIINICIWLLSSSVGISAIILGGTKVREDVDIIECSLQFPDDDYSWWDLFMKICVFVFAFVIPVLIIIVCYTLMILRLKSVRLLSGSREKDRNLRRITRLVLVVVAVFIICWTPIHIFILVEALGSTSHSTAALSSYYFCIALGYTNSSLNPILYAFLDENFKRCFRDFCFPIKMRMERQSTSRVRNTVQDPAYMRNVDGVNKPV

| Compound | Ki [nM] |
| --- | --- |
| Oc1ccc2c3c1O[C@H]1c4[nH]c5ccccc5c4C[C@@]4(O)[C@@H](C2)N(CC2CC2)CC[C@]314 [NALTRINDOLE] | 332 |
| COc1ccc2c3c1O[C@H]1c4[nH]c5ccccc5c4C[C@@]4(O)[C@@H](C2)N(CC2CC2)CC[C@]314 | > 1000 |

What follows are compounds tested against Kappa-type opioid receptor (Cavia porcellus) (UniProt P41144) (assay: Opioid receptor kappa 1 antagonistic activity was measured by the displacement of ethylketazocine in the guinea pig ileum at a concentration of 100 nM). Details: not given.
Assay type: functional, tissue-based
Summary of the method: (§3)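 Guinea pig ileum. Antagonist (nM, as stated on line) incubated 15 min before testing. Agonists: morphine (μ) and ethylketazocine (κ).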

Kappa-type opioid receptor (Cavia porcellus), sequence (P41144 whole entry): as above

| Compound | IC50 ratio |
| --- | --- |
| Cc1cccc2c3c([nH]c12)[C@@H]1Oc2c(O)ccc4c2[C@@]12CCN(CC1CC1)[C@H](C4)[C@]2(O)C3 | 1.3 |
| CN1CC[C@]23c4c5ccc(O)c4O[C@H]2c2c(c4ccccc4n2C)C[C@@]3(O)[C@H]1C5 | 0.5 |
| COc1ccc2c3c1O[C@H]1c4[nH]c5ccccc5c4C[C@@]4(O)[C@@H](C2)N(CC2CC2)CC[C@]314 | 0.6 |

The compounds below were run against Delta-type opioid receptor (Mus musculus) (UniProt P32300) (assay: Antagonist potency was determined as the ratio of [antagonist] to (IC50 ratio-1) for opioid receptor delta 1). Details: not given.
Assay type: functional
Summary of the method: as §1

Delta-type opioid receptor (Mus musculus), sequence (P32300 whole entry): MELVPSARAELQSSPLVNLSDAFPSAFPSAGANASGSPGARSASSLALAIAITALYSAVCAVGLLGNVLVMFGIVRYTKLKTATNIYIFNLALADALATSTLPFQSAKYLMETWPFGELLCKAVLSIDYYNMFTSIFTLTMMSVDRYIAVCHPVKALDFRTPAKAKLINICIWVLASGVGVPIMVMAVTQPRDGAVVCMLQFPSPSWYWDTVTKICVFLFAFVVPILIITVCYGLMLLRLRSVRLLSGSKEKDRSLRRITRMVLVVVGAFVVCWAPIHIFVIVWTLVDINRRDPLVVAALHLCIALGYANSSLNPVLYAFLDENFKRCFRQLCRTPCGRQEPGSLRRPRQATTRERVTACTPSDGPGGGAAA

| Compound | Ke [nM] |
| --- | --- |
| CN1CC[C@]23c4c5ccc(O)c4O[C@H]2c2c(c4ccccc4n2C)C[C@@]3(O)[C@H]1C5 | > 416 |
| COc1ccc2c3c1O[C@H]1c4[nH]c5ccccc5c4C[C@@]4(O)[C@@H](C2)N(CC2CC2)CC[C@]314 | > 200 |

What follows are compounds tested against Delta-type opioid receptor (Mus musculus) (UniProt P32300) (assay: Opioid receptor delta 1 antagonistic activity was measured by the displacement of DADLE in the mouse vas deferens at a concentration of 100 nM). Details: not given.
Assay type: functional
Summary of the method: (§4)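 Mouse vas deferens. Antagonist (nM, as stated on line) incubated with the preparation 15 min before testing. δ agonist [D-Ala2,D-Leu5]enkephalin.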

| Compound | IC50 ratio |
| --- | --- |
| Cc1cccc2c3c([nH]c12)[C@@H]1Oc2c(O)ccc4c2[C@@]12CCN(CC1CC1)[C@H](C4)[C@]2(O)C3 | 67 |
| CN1CC[C@]23c4c5ccc(O)c4O[C@H]2c2c(c4ccccc4n2C)C[C@@]3(O)[C@H]1C5 | 1.2 |
| COc1ccc2c3c1O[C@H]1c4[nH]c5ccccc5c4C[C@@]4(O)[C@@H](C2)N(CC2CC2)CC[C@]314 | 1.5 |

Each compound was assayed against Kappa-type opioid receptor (Cavia porcellus) (UniProt P41144) (assay: Opioid receptor kappa antagonistic activity was measured by the displacement of ethylketazocine in the guinea pig ileum at a concentration of 100 nM). Details: not given.
Assay type: functional, tissue-based
Summary of the method: as §3

| Compound | IC50 ratio |
| --- | --- |
| Cc1cccc2c3c([nH]c12)[C@@H]1Oc2c(O)ccc4c2[C@@]12CCN(CC1CC1)[C@H](C4)[C@]2(O)C3 | 1.3 |
| CN1CC[C@]23c4c5ccc(O)c4O[C@H]2c2c(c4ccccc4n2C)C[C@@]3(O)[C@H]1C5 | 0.5 |
| COc1ccc2c3c1O[C@H]1c4[nH]c5ccccc5c4C[C@@]4(O)[C@@H](C2)N(CC2CC2)CC[C@]314 | 0.6 |

Each compound was assayed against Opioid receptors; mu & delta (Homo sapiens) (UniProt P41143+P35372) (assay: Selectivity ratio was determined from Ke value of Opioid receptor mu 1 and Opioid receptor delta 1). Details: Cavia porcellus.
Assay type: protein assay
Summary of the method: (§5)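 Ratios of Ke values, μ/δ or κ/δ. Each Ke = [antagonist]/(IC50 ratio − 1). δ from DADLE in mouse vas deferens; μ (morphine) and κ (ethylketazocine) in guinea pig ileum. 15 min antagonist preincubation, n ≥ 3.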

Opioid receptors; mu & delta (Homo sapiens), sequence (P35372 whole entry, looked up): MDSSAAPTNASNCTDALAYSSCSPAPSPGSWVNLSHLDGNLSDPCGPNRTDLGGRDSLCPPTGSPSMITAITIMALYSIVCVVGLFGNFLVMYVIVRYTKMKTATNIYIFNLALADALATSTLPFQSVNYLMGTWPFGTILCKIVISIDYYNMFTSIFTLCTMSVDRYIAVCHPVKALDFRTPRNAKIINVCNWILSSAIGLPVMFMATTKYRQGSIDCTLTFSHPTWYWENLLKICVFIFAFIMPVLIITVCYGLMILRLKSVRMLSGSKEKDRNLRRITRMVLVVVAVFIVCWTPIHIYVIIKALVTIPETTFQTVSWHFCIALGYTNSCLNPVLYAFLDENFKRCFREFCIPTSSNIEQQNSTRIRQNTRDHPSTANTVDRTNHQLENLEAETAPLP
Opioid receptors; mu & delta (Homo sapiens), sequence (P41143 whole entry, looked up): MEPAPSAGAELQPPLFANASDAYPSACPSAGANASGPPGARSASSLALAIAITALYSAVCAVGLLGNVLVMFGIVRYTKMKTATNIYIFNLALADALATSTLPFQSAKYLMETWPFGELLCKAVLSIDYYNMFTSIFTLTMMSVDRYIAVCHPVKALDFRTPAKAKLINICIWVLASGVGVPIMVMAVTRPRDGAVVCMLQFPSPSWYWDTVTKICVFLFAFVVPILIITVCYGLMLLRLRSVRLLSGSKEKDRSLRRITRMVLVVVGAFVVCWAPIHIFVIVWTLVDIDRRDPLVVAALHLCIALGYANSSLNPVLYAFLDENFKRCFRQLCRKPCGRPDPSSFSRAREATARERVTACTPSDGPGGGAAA

| Compound | Selectivity ratio |
| --- | --- |
| CC(C)(S)[C@@H](NC(=O)[C@H](Cc1ccc(O)cc1)NC(=O)CNC(=O)[C@H](NC(=O)[C@@H](N)Cc1ccccc1)C(C)(C)S)C(=O)O | 52 |

What follows are compounds tested against Opioid receptors; delta & kappa (Homo sapiens) (UniProt P41145+P41143) (assay: Selectivity ratio was determined from Ke value of Opioid receptor kappa 1 and Opioid receptor delta 1). Details: Cavia porcellus.
Assay type: protein assay
Summary of the method: as §5

Opioid receptors; delta & kappa (Homo sapiens), sequence (P41143 whole entry, looked up): as above
Opioid receptors; delta & kappa (Homo sapiens), sequence (P41145 whole entry, looked up): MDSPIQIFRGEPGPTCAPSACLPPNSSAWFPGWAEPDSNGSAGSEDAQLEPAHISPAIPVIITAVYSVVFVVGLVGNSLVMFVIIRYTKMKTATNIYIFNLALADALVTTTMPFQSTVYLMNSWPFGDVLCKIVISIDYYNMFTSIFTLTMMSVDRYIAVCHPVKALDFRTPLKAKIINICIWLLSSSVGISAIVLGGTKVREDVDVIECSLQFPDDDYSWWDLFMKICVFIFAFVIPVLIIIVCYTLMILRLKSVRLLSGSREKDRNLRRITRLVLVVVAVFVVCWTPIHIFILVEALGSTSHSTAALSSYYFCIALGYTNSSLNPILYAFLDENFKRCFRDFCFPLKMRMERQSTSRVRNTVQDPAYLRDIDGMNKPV

| Compound | Selectivity ratio |
| --- | --- |
| CC(C)(S)[C@@H](NC(=O)[C@H](Cc1ccc(O)cc1)NC(=O)CNC(=O)[C@H](NC(=O)[C@@H](N)Cc1ccccc1)C(C)(C)S)C(=O)O | 202 |
| Cc1cccc2c3c([nH]c12)[C@@H]1Oc2c(O)ccc4c2[C@@]12CCN(CC1CC1)[C@H](C4)[C@]2(O)C3 | > 221 |

What follows are compounds tested against Delta-type opioid receptor (Mus musculus) (UniProt P32300) (assay: Opioid receptor delta antagonistic activity was measured by the displacement of DADLE in the mouse vas deferens at a concentration of 100 nM). Details: not given.
Assay type: functional
Summary of the method: as §4

| Compound | IC50 ratio |
| --- | --- |
| Cc1cccc2c3c([nH]c12)[C@@H]1Oc2c(O)ccc4c2[C@@]12CCN(CC1CC1)[C@H](C4)[C@]2(O)C3 | 67 |
| CN1CC[C@]23c4c5ccc(O)c4O[C@H]2c2c(c4ccccc4n2C)C[C@@]3(O)[C@H]1C5 | 1.2 |
| COc1ccc2c3c1O[C@H]1c4[nH]c5ccccc5c4C[C@@]4(O)[C@@H](C2)N(CC2CC2)CC[C@]314 | 1.5 |

What follows are compounds tested against T1, Kappa-type opioid receptor (assay: Binding affinity was measured by the displacement of [3H]- EK in guinea pig brain membrane of opioid receptor kappa). Details: not given.
Assay type: cell membranes
Summary of the method: as §2

| Compound | Ki [nM] |
| --- | --- |
| Oc1ccc2c3c1O[C@H]1c4[nH]c5ccccc5c4C[C@@]4(O)[C@@H](C2)N(CC2CC2)CC[C@]314 [NALTRINDOLE] | 332 |
| COc1ccc2c3c1O[C@H]1c4[nH]c5ccccc5c4C[C@@]4(O)[C@@H](C2)N(CC2CC2)CC[C@]314 | > 1000 |

What follows are compounds tested against Kappa-type opioid receptor (Cavia porcellus) (UniProt P41144) (assay: Antagonist potency was determined as the ratio of [antagonist] to (IC50 ratio-1) for Opioid receptor kappa 1). Details: not given.
Assay type: functional
Summary of the method: as §1

| Compound | Ke [nM] |
| --- | --- |
| Cc1cccc2c3c([nH]c12)[C@@H]1Oc2c(O)ccc4c2[C@@]12CCN(CC1CC1)[C@H](C4)[C@]2(O)C3 | > 333 |
| CN1CC[C@]23c4c5ccc(O)c4O[C@H]2c2c(c4ccccc4n2C)C[C@@]3(O)[C@H]1C5 | > 200 |
| COc1ccc2c3c1O[C@H]1c4[nH]c5ccccc5c4C[C@@]4(O)[C@@H](C2)N(CC2CC2)CC[C@]314 | > 167 |

Each compound was assayed against T2, Mu-type opioid receptor (Cavia porcellus, UniProt P97266) (assay: Binding affinity was measured by the displacement of [3H]- DAMGO in guinea pig brain membrane of Opioid receptor mu 1). Details: not given.
Assay type: cell membranes
Summary of the method: as §2

T2 sequence (P97266 whole entry): as the sequence (P97266 whole entry) above

| Compound | Ki [nM] |
| --- | --- |
| Oc1ccc2c3c1O[C@H]1c4[nH]c5ccccc5c4C[C@@]4(O)[C@@H](C2)N(CC2CC2)CC[C@]314 [NALTRINDOLE] | 3.8 |
| COc1ccc2c3c1O[C@H]1c4[nH]c5ccccc5c4C[C@@]4(O)[C@@H](C2)N(CC2CC2)CC[C@]314 | 550 |

Each compound was assayed against Mu-type opioid receptor (Cavia porcellus) (UniProt P97266) (assay: Opioid receptor mu 1 antagonistic activity was measured by the displacement of morphine in the guinea pig ileum at a concentration of 100 nM). Details: not given.
Assay type: functional, tissue-based
Summary of the method: as §3

| Compound | IC50 ratio |
| --- | --- |
| Cc1cccc2c3c([nH]c12)[C@@H]1Oc2c(O)ccc4c2[C@@]12CCN(CC1CC1)[C@H](C4)[C@]2(O)C3 | 7.1 |
| CN1CC[C@]23c4c5ccc(O)c4O[C@H]2c2c(c4ccccc4n2C)C[C@@]3(O)[C@H]1C5 | 0.74 |
| COc1ccc2c3c1O[C@H]1c4[nH]c5ccccc5c4C[C@@]4(O)[C@@H](C2)N(CC2CC2)CC[C@]314 | 1.3 |

What follows are compounds tested against T2, Mu-type opioid receptor (assay: Binding affinity was measured by the displacement of [3H]- DAMGO in guinea pig brain membrane of opioid receptor mu). Details: not given.
Assay type: cell membranes
Summary of the method: as §2

| Compound | Ki [nM] |
| --- | --- |
| COc1ccc2c3c1O[C@H]1c4[nH]c5ccccc5c4C[C@@]4(O)[C@@H](C2)N(CC2CC2)CC[C@]314 | 550 |

These compounds were tested against Mu-type opioid receptor (Cavia porcellus) (UniProt P97266) (assay: Opioid receptor mu antagonistic activity was measured by the displacement of morphine in the guinea pig ileum at a concentration of 100 nM). Details: not given.
Assay type: functional, tissue-based
Summary of the method: as §3

| Compound | IC50 ratio |
| --- | --- |
| Cc1cccc2c3c([nH]c12)[C@@H]1Oc2c(O)ccc4c2[C@@]12CCN(CC1CC1)[C@H](C4)[C@]2(O)C3 | 7.1 |
| CN1CC[C@]23c4c5ccc(O)c4O[C@H]2c2c(c4ccccc4n2C)C[C@@]3(O)[C@H]1C5 | 0.74 |
| COc1ccc2c3c1O[C@H]1c4[nH]c5ccccc5c4C[C@@]4(O)[C@@H](C2)N(CC2CC2)CC[C@]314 | 1.3 |
